Source: ChEMBL document CHEMBL4411320, “Synthesis and anti-HCV activity of β-d-2'-deoxy-2'-α-chloro-2'-β-fluoro and β-d-2'-deoxy-2'-α-bromo-2'-β-fluoro nucleosides and their phosphoramidate prodrugs” (Bioorg Med Chem, 2019)

Experiments:
Hepatitis C virus = experiment: Antiviral activity against HCV genotype 1b subgenomic replicon infected in human HuH7 clone B cells assessed as inhibition of viral RNA replication after 5 days by RT-PCR method; type: functional, organism-based, Hepacivirus hominis; conditions: subtype 1b, Huh-7, 120 h
How it was run: (§1)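 Huh-7 cells carrying a genotype 1b subgenomic HCV replicon were exposed to compounds at concentrations […]. Total RNA was then extracted and amplified to quantify both replicon HCV RNA (antiviral read-out) and cellular ribosomal RNA (cytotoxicity read-out), in the same cultures at the same time.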

Huh-7 = experiment: (§2) Cytotoxicity against human HuH7 cells assessed as reduction in rRNA levels after 5 days by RT-PCR analysis; type: cell-based; conditions: huh-7, 120 h; how it was run: as §1
PBMC = experiment: (§3) Cytotoxicity against human PBMC after 6 days by trypan blue exclusion method; type: cell-based; conditions: pbmc, 144 h
CCRF-CEM = experiment: (§4) Cytotoxicity against human CEM cells after 6 days by trypan blue exclusion method; type: cell-based; conditions: ccrf-cem, 144 h
Vero = experiment: (§5) Cytotoxicity against African green monkey Vero cells after 3 days by hemocytometric method; type: cell-based; conditions: chlorocebus sabaeus, vero, 72 h
[1] = as §5; type: cell-based; conditions: chlorocebus sabaeus, Vero cells
[2] = as §2; type: cell-based, Huh-7; conditions: HuH7 cells; how it was run: as §1
[3] = as §3; type: cell-based; conditions: PBMC
[4] = as §4; type: cell-based, CCRF-CEM; conditions: CEM cells

Compound | EC50 (Hepatitis C virus) | CC50 (Huh-7) | CC50 (PBMC) | CC50 (CCRF-CEM) | CC50 (Vero) | EC90 (Hepatitis C virus) | CC50 at 72 h [1] | CC50 at 120 h [2] | CC50 at 144 h [3] | CC50 at 144 h [4]
Nc1ccn([C@@H]2O[C@H](CO)[C@@H](O)[C@@]2(F)Cl)c(=O)n1 | > 10 µM | 12 µM | 9.3 µM | 11 µM | 63 µM |  |  |  |  | 
O=c1ccn([C@@H]2O[C@H](CO)[C@@H](O)[C@@]2(F)Cl)c(=O)[nH]1 | > 10 µM | > 100 µM | > 100 µM | > 100 µM | > 100 µM | > 10 µM |  |  |  | 
Nc1ncnc2c1ncn2[C@@H]1O[C@H](CO)[C@@H](O)[C@@]1(F)Cl | > 10 µM | > 100 µM | > 100 µM | > 100 µM | > 100 µM |  |  |  |  | 
Nc1nc2c(ncn2[C@@H]2O[C@H](CO)[C@@H](O)[C@@]2(F)Cl)c(=O)[nH]1 | > 10 µM | > 100 µM | > 100 µM | > 100 µM | > 100 µM | > 10 µM |  |  |  | 
CC(C)OC(=O)[C@H](C)N[P@](=O)(OC[C@H]1O[C@@H](n2cnc3c(=O)[nH]c(N)nc32)[C@](F)(Br)[C@@H]1O)Oc1ccccc1 | > 10 µM | > 100 µM | > 100 µM | > 100 µM | > 100 µM | > 10 µM |  |  |  | 
O=c1ccn([C@@H]2O[C@H](CO)[C@@H](O)[C@@]2(F)Br)c(=O)[nH]1 | > 10 µM | > 100 µM | > 100 µM | > 100 µM | > 100 µM | > 10 µM |  |  |  | 
Nc1nc2c(ncn2[C@@H]2O[C@H](CO)[C@@H](O)[C@@]2(F)Br)c(=O)[nH]1 | > 10 µM | > 100 µM | > 100 µM | > 100 µM | > 100 µM |  |  |  |  | 
Nc1ccn([C@@H]2O[C@H](CO)[C@@H](O)[C@@]2(F)Br)c(=O)n1 | 5.1 µM | 2.9 µM | > 100 µM | 3.2 µM | 2.9 µM | > 10 µM |  |  |  | 
Nc1ncnc2c1ncn2[C@@H]1O[C@H](CO)[C@@H](O)[C@@]1(F)Br | > 10 µM | > 100 µM | > 100 µM | > 100 µM | > 100 µM |  |  |  |  | 
CC(C)OC(=O)[C@H](C)NP(=O)(OC[C@H]1O[C@@H](n2cnc3c(N)ncnc32)[C@](F)(Br)[C@@H]1O)Oc1ccccc1 (mixture of isomers) | > 10 µM | 6.9 µM | 19 µM | 29 µM | 71 µM |  |  |  |  | 
CC(C)OC(=O)[C@H](C)NP(=O)(OC[C@H]1O[C@@H](n2ccc(=O)[nH]c2=O)[C@](F)(Cl)[C@@H]1O)Oc1ccccc1 (mixture of isomers) | 0.9 µM | 1.3 µM | > 100 µM | 90 µM | > 100 µM | 3.7 µM |  |  |  | 
CC(C)OC(=O)[C@H](C)NP(=O)(OC[C@H]1O[C@@H](n2cnc3c(N)ncnc32)[C@](F)(Cl)[C@@H]1O)Oc1ccccc1 (mixture of isomers) | 2.7 µM | 1.6 µM | 26 µM | 15 µM | > 100 µM | ≥ 10 µM |  |  |  | 
CC(C)OC(=O)[C@H](C)NP(=O)(OC[C@H]1O[C@@H](n2ccc(=O)[nH]c2=O)[C@](F)(Br)[C@@H]1O)Oc1ccccc1 (mixture of isomers) | 0.4 µM | 8 µM |  |  |  | 2 µM | > 100 µM |  |  | 
CC(C)OC(=O)[C@H](C)NP(=O)(OC[C@H]1O[C@@H](n2ccc(N)nc2=O)[C@](F)(Br)[C@@H]1O)Oc1ccccc1 (mixture of isomers) | 2.4 µM | 6.8 µM | > 100 µM | > 100 µM | > 100 µM | ≥ 10 µM |  |  |  | 
CC(C)OC(=O)[C@H](C)NP(=O)(OC[C@H]1O[C@@H](n2ccc(N)nc2=O)[C@](F)(Cl)[C@@H]1O)Oc1ccccc1 (mixture of isomers) | 0.7 µM | 23 µM | > 100 µM | > 100 µM | > 100 µM | 3.4 µM |  |  |  | 
CC(C)OC(=O)[C@H](C)NP(=O)(OC[C@H]1O[C@@H](n2cnc3c(=O)[nH]c(N)nc32)[C@](F)(Cl)[C@@H]1O)Oc1ccccc1 (mixture of isomers) | > 10 µM | > 100 µM | > 100 µM | 84 µM | > 100 µM |  |  |  |  | 
CC(C)OC(=O)[C@H](C)N[P@](=O)(OC[C@H]1O[C@@H](n2ccc(=O)[nH]c2=O)[C@](C)(F)[C@@H]1O)Oc1ccccc1 [SOFOSBUVIR] | 0.05 µM |  |  |  |  | 0.37 µM | > 100 µM | > 100 µM | > 100 µM | > 100 µM
